Only some compounds are listed: those with a hit (about 6.3% of all), similar ones and a draw of the others.
PostGolgi ctrl = growth inhibition of yeast control strain, primary screen, counter-screen for post-Golgi transport modulator project | 5% of 98,000 active | inhibition, % at 10 µM | efflux-deficient yeast background strain, growth absorbance A615, 16 h
E coli WT exp = growth inhibitors of wild-type E. coli, primary screen, strain BW25113, expanded library, OD600; OD600 absorbance; growth inhibition, % at 100 µM; 0.15% of 98,000 active;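 active = growth inhibition above about 50% at one test dose, limit read from the data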;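 also: growth measured after 20 h incubation at 37 °C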
Ecoli tolC = growth inhibitors of E. coli tolC mutant, primary screen, strain BW25113 ΔtolC::kan, 384-well; growth inhibition, % at 10 µM (by protocol); AID 573, 2007; 2.2% of 65,000 active; OD615;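 active = growth inhibition at or above a cutoff equal to the mean over every tested compound plus 3 SD, cut at about 60% in these data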;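 also: growth measured after 20 h incubation at 37 °C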
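signal = optical density read at 615 nm | test system = E. coli ΔtolC::kan strain BW25113 | timing = 20 h compound exposure of bacteria at 37 °C | buffer or medium = LB medium plus 50 µg/mL kanamycin | compound dosing = 10 µM final, single dose | evaluation = % inhibition of E. coli growth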
PostGolgi yeast = phenotypic screen on post-Golgi transport, primary screen | 0.9% of 98,000 active | inhibition, % at 10 µM | post-Golgi transport phenotypic cell assay;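 also: yeast cells grown in 1536-well plates; yeast grown about 18 h at 30C before absorbance read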
Numbers stand for hits; . = inactive; / = no result shown. Rule as the data show it, unless noted: active = inhibition above about 30%; inactive = the rest.

SMILES | PostGolgi ctrl | E coli WT exp | Ecoli tolC | PostGolgi yeast
S=C(NCc1ccco1)Nc1ccc(Cl)c(Cl)c1 | 41 | . | / | .
S=C(NCc1ccco1)Nc1cccc(Cl)c1 | . | . | / | .
Oc1ccccc1-c1nc(NCC2CCCO2)c2ccccc2n1 (stereo unspecified) | 56 | . | 66 | .
O=C(CSc1n[nH]c(-c2ccc(S(=O)(=O)NC3CCCCC3)cc2)n1)N1CCCC1 | 32 | . | . | .
COc1ccc(S(=O)(=O)Nc2cc(OC)c(NC(=O)c3ccco3)cc2OC)cc1 | . | . | . | .
Fc1ccccc1COc1cccc(/C=N/n2cnnc2)c1 | . | . | . | .
N#Cc1ccc(CSc2nnc(-c3ccccn3)n2-c2ccccc2)cc1 | . | . | . | .
COc1ccc(C(=O)N2CC3(CC(c4cccc([N+](=O)[O-])c4)=NO3)C[C@H]2C(=O)NCC(N)=O)cc1 (stereo partly specified) | . | . | / | .
Cc1ccc(C(C(=O)NCc2ccco2)N(C(=O)CNC(=O)c2cccs2)c2c(C)cc(C)cc2C)cc1 (stereo unspecified) | . | . | / | .
CN(C)c1nccc(N(Cc2ccccc2)Cc2ccccc2)c1C#N | 30 | . | / | .
S=c1[nH]nc(COc2ccc(Cl)cc2)o1 | . | . | . | .
CN1C(=O)NC(c2cccc(O)c2)C(C(=O)c2cccs2)C1(O)C(F)(F)F (stereo unspecified) | . | 75 | . | .
CC(Oc1cc(-c2ccccc2)cc2ccccc12)C(=O)N1CCOCC1 (stereo unspecified) | . | . | / | .
Cc1nnc(Sc2nc3ccccc3o2)c2ccccc12 | . | . | . | .
CCC(C(=O)N1CCN(c2cccc(Cl)c2)CC1)c1ccccc1 (stereo unspecified) | . | . | 100 | .
O=C(CNS(=O)(=O)c1ccc(Br)s1)NCC1COc2ccccc2O1 (stereo unspecified) | 95 | . | . | 68
CNC(=S)N1N=C(c2ccc(C)cc2)CC1c1ccc(OC)cc1 (stereo unspecified) | 47 | . | / | .
N#CC(c1ccc(Cl)cc1)c1ccc2c(C(F)(F)F)cc(C(F)(F)F)nc2n1 (stereo unspecified) | 91.1 | . | / | 81.8
CCC(C)[C@H](NC(=O)Nc1ccc(C(C)=O)cc1)C(=O)OC (stereo partly specified) | . | . | . | .
COc1ccc(NC(=O)CSc2nc3ccccc3c(=O)n2CCCN2CCCCC2)c(OC)c1 | . | . | / | .
Cc1ccc(-c2csc3ncnc(SCC(=O)NCc4ccc5c(c4)OCO5)c23)cc1 | 43 | . | / | .
CCOc1ccc(-n2ccnc2SCC(=O)NCc2ccc3c(c2)OCO3)cc1 | . | . | . | .
Cc1oc(CC(C)C)cc1C(=O)Nc1cccc2ccccc12 | . | . | / | .
CN(C)C(=O)c1c2c(nc3ccccc13)-c1ccccc1CC2 | . | . | / | .
CCc1nc2ccccc2c(=O)n1NC(=O)c1c(O)c2ccccc2[nH]c1=O | . | . | 85.0 | .
SMILES | PostGolgi ctrl | E coli WT exp | Ecoli tolC | PostGolgi yeast
O=c1c(=O)n(O)c2ccccc2n1O | . | . | . | .
CCCn1c(CN(Cc2ccccc2)Cc2ccccc2)nc2c1c(=O)n(C)c(=O)n2C | . | . | 65 | .
Cc1sc2nc(C3CC3)nc(SCC(=O)N3CCc4ccccc4C3)c2c1C | 37 | . | / | .
CC1CC(C)CN(C(=O)c2ccc3c(c2NCCO)C(=O)c2ccccc2C3=O)C1 (stereo unspecified) | . | . | / | .
Cc1noc(C)c1CSc1nc2ccccc2n1CCc1ccccc1 | . | . | . | .
CCCCN(CCCC)S(=O)(=O)c1ccc(C(=O)Nc2nnc(CSC)o2)cc1 | . | . | 98.8 | .
CC(=O)c1ccc(-n2nnnc2SCC(=O)NNC(=O)c2ccco2)cc1 | 42.7 | . | / | .
Cc1ccc2cc(CN(Cc3ccc(F)cc3)Cc3nnnn3C3CCCC3)c(=O)[nH]c2c1 | 41 | . | 66 | .
CC(C)CC(c1nnnn1C1CCCC1)N1CCN(c2ccccc2F)CC1 (stereo unspecified) | 86.9 | . | . | 72.3
Clc1ccc(-c2nnc(NC3=NCCCCC3)o2)cc1 | 30 | . | . | .
COc1ccc(S(=O)(=O)N(CC(=O)NCC2CCCO2)c2ccc(F)cc2)cc1OC (stereo unspecified) | . | . | / | .
COC(=O)c1ccc(C2C(C(=O)Nc3ccc(C)cc3C)=C(C)Nc3ncnn32)cc1 (stereo unspecified) | . | . | . | .
COc1ccc2c(c1)CCc1c(C(=O)Nc3c(C)nn(Cc4ccccc4)c3C)noc1-2 | . | . | / | .
CCC1CCCCN1c1nc(-c2ccncc2)nc2ccccc12 (stereo unspecified) | 75 | . | . | .
O=c1cc(CN2CCN(c3ccccc3)CC2)c2c(ccc3ccccc32)o1 | 32.4 | . | . | .
Cc1nn(C(=O)c2ccco2)c(C)c1Sc1ccc([N+](=O)[O-])cc1 | . | . | / | .
Cc1ccc(C2CC(C(F)(F)F)n3nc(C(=O)NCc4ccco4)cc3N2)cc1 (stereo unspecified) | 32.1 | . | . | .
CS(=O)(=O)N1CCc2cc(C(=O)OCC(=O)c3ccccc3)ccc21 | . | . | . | .
O=C1CC(SCCO)C(=O)N1c1ccc(Oc2ccccc2)cc1 (stereo unspecified) | . | . | . | .
CC(=Nc1cccc(C)c1)c1sc2ccccc2c1O | . | . | / | .
Cc1ccc(C(=O)NCCSc2ccc(Cl)cc2)cc1S(=O)(=O)Nc1ccccc1 | . | . | / | .
Cc1ccccc1C(=O)c1cccn1CC(=O)NCCN1CCN(c2cccc(C)c2C)CC1 | . | . | / | .
Cc1ccccc1-c1nnc(SCc2ccccc2F)o1 | . | . | 64 | .
CCOC(=O)Cc1c(C)nc2c(-c3ccc(Cl)cc3)c[nH]n2c1=O | . | . | 98.7 | .
Cc1ccc(SCc2cc(=O)[nH]c(/N=C(\N)Nc3ccc(C)c(C)c3)n2)cc1 | . | . | / | .
SMILES | PostGolgi ctrl | E coli WT exp | Ecoli tolC | PostGolgi yeast
CC(=O)Nc1nnc(SCC(=O)NCCOc2ccccc2)s1 | 51 | . | . | .
Cc1ccc(-c2cc(C(=O)NCc3ccc4c(c3)OCO4)[nH]n2)c(O)c1C | 31 | . | . | .
Cc1ccc(CNc2nc(N)c([N+](=O)[O-])c(Nc3cccc(F)c3)n2)cc1 | 46 | . | / | .
CC1CCCC(n2c(=S)[nH]c3ccccc3c2=O)C1C (stereo unspecified) | . | . | / | .
Cc1ccc(Nc2nc(CSc3nnnn3-c3ccccc3)cs2)cc1 | 34 | . | 94 | .
Cc1cc(C)c2c(n1)nn1c(NCCN3CCOCC3)cc(C)nc21 | . | . | . | .
Clc1ccc(Nc2ncnc3ccc(Br)cc23)cc1 | 33.1 | . | / | .
COc1cccc(CN(CC(=O)NC2CCCC2)C(=O)Cn2nnc(-c3cccs3)n2)c1 | . | . | / | .
CCCn1c(CNc2ccc(Br)cc2)nc2ccccc21 | 71 | . | 100 | .
COc1ccc(OC)c(C(c2nnnn2C2CCCC2)N2CCN(c3ccccc3F)CC2)c1 (stereo unspecified) | . | . | . | .
CCOC(=O)N1CCN(c2ccc(S(=O)(=O)N(Cc3ccccc3)Cc3ccccc3)cn2)CC1 | . | . | . | 34
COCc1cc(C)nc2sc3c(=O)oc(C)nc3c12 | . | . | 66 | .
Cc1ccc(Cl)cc1N1CCN(C(c2cccnc2)c2nnnn2C2CCCCC2)CC1 (stereo unspecified) | 36.9 | . | . | .
